System: MS2 coat protein
Experiment: apparent Kd, MS2 coat protein; higher = weaker binding; RNA-MaP array; FMN 200 µM where present
Summary of the method: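 Apparent Kd: the median of filtered binding-curve fits from single clusters. Designs were transcribed on Illumina sequencing-chip clusters by stalled E. coli RNA polymerase and titrated with SNAP-549-labelled MS2 coat protein from 0.7 or 1.5 nM, doubling to 3 µM, in 100 mM Tris-HCl pH 7.5, 80 mM KCl, 4 mM MgCl2, BSA, DTT, yeast tRNA and Tween-20. Each series ran without and then with constant ligand, and green signal was normalised to red-channel RNA signal and control-cluster median Fmax.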

[1] = designed as: OFF switch for flavin mononucleotide, no ligand
[2] = ligand present: flavin mononucleotide, designed as: OFF switch for flavin mononucleotide
[3] = designed as: ON switch for flavin mononucleotide, no ligand
[4] = ligand present: flavin mononucleotide, designed as: ON switch for flavin mononucleotide

| Sequence | apparent Kd [1] [nM] | apparent Kd [2] [nM] | apparent Kd [3] [nM] | apparent Kd [4] [nM] |
| --- | --- | --- | --- | --- |
| GGGCAAAAGUAGAAGGGAUAUACGAAAAGUAUAUCAGGAUAUACAUGAGGAUCACCCAUGUUCUAAAAGUGAUAGUCCUCCCUA | 33.3 | 262 |  |  |
| UUCAUGUGAGGAUAUGUGAUCUGCUUUCUGUUUAGAUGAUCACAGAAGGCACAUGAGGAUCACCCAUGUAGAUC |  | 22.6 |  |  |
| AAAAAGGCAGGAUAUACAUGAGGAUCACCCAUGUAAAGAAAGAAAGAGGUGAAAGAAAGUAGAAGGGCCAAAAA | 160 | 179 |  |  |
| GGAAUAAAUGCAGGAUAUACGUGGAAAGCUUUCAACAUGAGGAUCACCCAUGUAGAAGGGCAUCUCCCGACCGAAGCGGAUCUC | 5.8 | 6.27 |  |  |
| GCGAAUCAGUGAGGAUAUACAUAAAUUAUAACAGUAGAAGGCACAUACCUCAAGACAUGAGGAUCACCCAUGUGACAUAUCGCU | 258 | 488 |  |  |
| AAAAGUCGGCAAGGAUAUACAACGGAUUCCCUUGUAGAAGGUGCAGGACAUGAGGAUCACCCAUGUGAUCCGGGUAUAUUGAUG | 27.8 | 44.8 |  |  |
| GUCAGCACGUGAGGAUAUACAACACUGCUUCGGCAGUGUAUUAAGAUCACAUGAGGAUCACCCAUGUAGAAGGCACGAGCUGAU | 13.6 | 268 |  |  |
| ACGGCUGUCAGAGGAUAUGGUUACAUGAGGAUCACCCAUGUCAAGGGUCUAACUAAGUAUAACUACUAGAAGGCUGAUGGCCGA | 674 | 350 |  |  |
| UGUUGUAUUACAGGAUAUCUAUUAUUUUUAUUUAGAGAAGGGUAUUCACAUGAGGAUCACCCAUGUAUAUACGAGGAAGUUGUG |  |  | 52.6 | 58.9 |
| AUUUAUGUCAUAGGAUAUAUAAAUAAAUUUAUAACAUGAGGAUCACCCAUGUACUUGGGUAUUAGGUAGAAGGAUGAUAAGAAU |  |  | 572 | 254 |
| CUGCAGUAAGGAUAUACAUGAGGAUCACCCAUGUAGCAACUUACAUAACGAAACGCAUGUAGAAGGUACCAGAU | 14 | 15.4 |  |  |
| GCCGGAUUUGUGAGGAUAUACCUAUGGAUACAUAGGUAGAAGGCACAUGAGGAUCACCCAUGUUCCUCUCCGGC | 49 | 582 |  |  |
| UCGGCGCGAGGAUAUGCGGUUUGUGCUUCGGGCCCUCGCGUACAUGAGGAUCACCCAUGUAGAAGGCGCGCCGC | 201 | 123 |  |  |
| CAUCAUGCGUCUAAGGAUAUGUCUCACAAGACAUGAGGAUCACCCAUGUAGAAUAAAUAAAUGAUGCAGAAGGUGGAGCGCAUGC |  |  | 343 | 57.4 |
| UCAGGCUUCGAGAAGGACAUGAAUCGUAGCAUUGCUACGAUGAAAUAUACAUGAGGAUCACCCAUGUAGGAUAUCGGAGUCUGC | 5.35 | 6.13 |  |  |
| UGGUACUAGGGAGGAUAUGGGAACAUACAUGAGGAUCACCCAUGUUUAAGAAUGCCGAGAGGCAACUAGAAGGCCCUAGUACCU |  |  | 15.7 | 4.96 |
| CUUUUGUGAGGAUAUUAGUAGUAAAUAAUUAAAAUUACUACUGAGAAGGCACAUGAGGAUCACCCAUGUUCCUC | 33.2 | 344 |  |  |
| AAUGUUUGAUUCCACCUAUACAUGAGGAUCACCCAUGUUAUCGAGGAUAUGCAUUAGAGUGUUUAGCAGAAGGCGAUGUAAUUG | 8.34 | 23 |  |  |
| UGGAUGGUAUGAGGAUAUGCGCGCGAAACGCGCGCAGAAGGCGUGUCAAUAGACAUGAGGAUCACCCAUGUAUUAUCCAUCCAA |  |  | 130 | 12.3 |
| UGGUACUAGGGAGGAUAUGGGAAGAUACAUGAGGAUCACCCAUGUUUAAGAAUGCCUAGAGGCAACUAGAAGGCCCUAGUACCU |  |  | 393 | 19.1 |
| CAGUACUGAGGAUAUACAUGAGGAUCACCCAUGUGUUCCAGCUAGGUAACUAGCAAAAGUAGAAGGCAGUACUG | 23.6 | 321 |  |  |
| GGAACUCAUGUAGGAUAUGCAUGGCGAAGCUACGCAGAAGGACAUGAGGAUCACCCAUGUUCUAGCGUCUGGAUACAGAUGCAA | 169 | 130 |  |  |
| AGAAAACAUGAGGAUCACCCAUGUCAGGAUAUCUCCAAGGCUUAACAUCCAGCCCUGCAGAGAAGGGACGGGUG | 87.9 | 225 |  |  |

— the EternaBench riboswitch data
